Assay outcomes deposited in PubChem BioAssay by several laboratories.
The list is not random: actives were taken first. Their share in the collection is about 4.1%.
hERG protect = hERG rescue from dofetilide block, primary screen, cell-based, CHO-hERG, FluxOR thallium flux, dofetilide IC70; AID 1511, 2009; activation (rescue from dofetilide block), less the hit threshold, % at 10 µM; dofetilide IC70 present; actives 0.51% (n = 310,000);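 active = activation above the mean of controls blocked by dofetilide plus 5 SD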;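 also: thallium influx through hERG after potassium depolarization seen as dye fluorescence rise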
KCNQ1 block = inhibitors of human KCNQ1 channel, primary screen, cell-based, thallium flux, high-throughput. actives 1.3% (n = 310,000). B-score at 10 µM. CHO-K1 KCNQ1, FluxOR thallium flux fluorescence; active compounds read high. AID 2642, 2010. Potassium voltage-gated channel subfamily KQT member 1 (Homo sapiens), P51787;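 active = compounds whose thallium flux B-score, printed positive for inhibition, exceeds three library SD while starting fluorescence stays within three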;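 also: channel opened by potassium depolarization with thallium stimulus after 20 min compound exposure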
KCNK9 inh = KCNK9 potassium channel inhibitors, primary screen, HEK293 cells, thallium flux | Potassium channel subfamily K member 9 (Homo sapiens), Q9NPC2 | FluxOR thallium flux fluorescence; active compounds read low | B-score at 10 µM | actives 1.2% (n = 310,000) | AID 488922, 2010;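 active = ratio B-score over 3 SD below the library mean, with starting fluorescence within 5 SD of its mean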;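 also: negative B-score means less thallium flux so channel inhibition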
KCNQ1 pot = potentiators or activators of KCNQ1 channel, primary screen, cell-based, thallium flux, high-throughput; Potassium voltage-gated channel subfamily KQT member 1 (Homo sapiens), P51787; CHO-K1 KCNQ1, thallium flux FluxOR fluorescence; active compounds read high; B-score at 10 µM; actives 0.35% (n = 310,000);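 active = fluorescence ratio B-score, a plate-corrected score, at least three library SD, with initial intensity B-score within 5 SD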
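Doses: Single concentration per compound, DMSO matched to controls | Test system: KCNQ1-transfected CHO-K1 cells | Timing: 90 min dye loading and 20 min compound exposure, both at room temperature | Measured by: Kinetic FluxOR thallium fluorescence, 10-s 1-Hz baseline, 110-s post-stimulus read | Medium: Assay buffer with matched DMSO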
KCNK3 inh = human KCNK3 channel inhibitors, primary screen, CHO cells, FluxOR thallium flux, B-score. actives 0.84% (n = 340,000). Potassium channel subfamily K member 3 (Homo sapiens), O14649. B-score at 10 µM. FluxOR fluorescence; active compounds read low;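 active = B-score under library mean minus 4 SD, starting fluorescence ratio at most library mean plus 5 SD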;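 also: more negative B-score means stronger inhibition of thallium flux through KCNK3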
Cl transport mod = KCC2 cotransporter modulators, thallium flux, primary screen, cell-based, HEK293 KCC2, FluoZin-2 fluorescence, MLSMR. actives 2.2% (n = 190,000). KCC2 cells, thallium flux FluoZin-2 fluorescence. B-score of Tl+ flux slope (higher = more flux/activation; lower = inhibition) at 10 µM. Solute carrier family 12 member 5 (Homo sapiens), Q9H2X9;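 active = thallium flux slope and its plate-corrected score both differing from the plate sample mean at a set confidence after two filtering rounds, in either direction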;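 also: slope of fluorescence scaled to starting intensity during 10 to 20 s after thallium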
Target sequence (Q9H2X9 whole entry, looked up): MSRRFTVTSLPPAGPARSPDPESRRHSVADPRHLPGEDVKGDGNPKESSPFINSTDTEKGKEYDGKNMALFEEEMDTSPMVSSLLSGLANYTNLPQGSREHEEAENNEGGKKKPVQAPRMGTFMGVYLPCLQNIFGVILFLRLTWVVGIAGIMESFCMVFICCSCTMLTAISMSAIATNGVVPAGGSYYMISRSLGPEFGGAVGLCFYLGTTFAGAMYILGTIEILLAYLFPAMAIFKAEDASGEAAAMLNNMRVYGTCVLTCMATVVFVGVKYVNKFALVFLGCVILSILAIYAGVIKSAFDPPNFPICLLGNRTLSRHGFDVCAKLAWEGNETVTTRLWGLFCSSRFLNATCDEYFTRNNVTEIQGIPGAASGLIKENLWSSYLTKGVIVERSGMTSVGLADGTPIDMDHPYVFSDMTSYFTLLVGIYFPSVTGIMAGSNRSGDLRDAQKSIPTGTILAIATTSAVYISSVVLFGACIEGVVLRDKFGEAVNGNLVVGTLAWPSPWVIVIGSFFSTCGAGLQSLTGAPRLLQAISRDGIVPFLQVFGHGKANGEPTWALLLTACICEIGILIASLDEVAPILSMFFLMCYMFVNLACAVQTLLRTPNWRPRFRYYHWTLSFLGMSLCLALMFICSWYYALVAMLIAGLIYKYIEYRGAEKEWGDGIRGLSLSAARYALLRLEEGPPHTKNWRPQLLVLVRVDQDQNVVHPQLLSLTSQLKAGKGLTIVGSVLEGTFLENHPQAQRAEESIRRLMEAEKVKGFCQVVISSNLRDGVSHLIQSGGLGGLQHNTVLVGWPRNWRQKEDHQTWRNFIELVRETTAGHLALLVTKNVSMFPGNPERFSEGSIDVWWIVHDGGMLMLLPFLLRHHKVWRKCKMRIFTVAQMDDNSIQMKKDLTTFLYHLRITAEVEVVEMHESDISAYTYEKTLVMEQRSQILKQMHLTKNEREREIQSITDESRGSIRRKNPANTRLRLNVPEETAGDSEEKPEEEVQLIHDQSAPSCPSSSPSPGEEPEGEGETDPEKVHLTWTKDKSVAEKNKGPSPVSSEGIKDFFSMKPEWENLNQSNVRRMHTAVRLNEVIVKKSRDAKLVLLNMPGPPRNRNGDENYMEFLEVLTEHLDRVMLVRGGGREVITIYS
KCNK9 inh conf = KCNK9 potassium channel inhibitors, confirmation, HEK293 cells, thallium flux, duplicate; shares compounds with KCNK9 inh; inhibition, % at 10 µM; FluxOR thallium flux fluorescence; actives 43% (n = 4,900);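 active = thallium signal inhibited by more than 5 SD of the compound-free buffer control wells, on both duplicate plates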
Kir2-1 spec = mouse Kir2.1 channel inhibition, confirmation, selectivity assay for KCNK9 modulator project, cell-based, HEK293, thallium flux. shares compounds with KCNK9 inh. Kir2.1 cells, FluxOR thallium flux fluorescence. inhibition, % at 10 µM. actives 4% (n = 4,900). AID 492993, 2010;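 active = thallium signal drop more than 5 SD beyond the mean of the no-compound control wells, seen in both duplicate plates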;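 also: signal is fluorescence rise after thallium addition divided by baseline fluorescence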
HEK293 Tl ctr = thallium flux in non-induced HEK293 cells, confirmation, counter-screen for KCNK9 inhibitor project, cell-based, second counter screen, non-induced KCNK9-HEK293. shares compounds with KCNK9 inh. FluxOR thallium flux. inhibition, % at 10 µM. actives 40% (n = 4,900). AID 492997, 2010;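 active = thallium signal drop beyond 5 SD of the untreated control mean, on both duplicate plates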
KCNK3 confirm = retest of human KCNK3 channel inhibitors, confirmation, CHO cells, FluxOR thallium flux, triplicate; actives 99% (n = 2,400); ratio percent of control, % at 10 µM; FluxOR fluorescence; 0% buffer, 100% carvedilol maximal block; shares compounds with KCNK3 inh;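 active = ratio percent of control, averaged over triplicates, above buffer control mean plus 5 SD, cut at about 64% in these data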;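 also: ratio is the fluorescence rise from min to max over baseline after thallium stimulus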
KCNK3 uninduced = thallium flux inhibition in non-induced cells, primary screen, counter-screen for KCNK3 inhibitor project, cell-based, non-induced KCNK3 line, FluxOR thallium, triplicate. AID 651747, 2012. actives 40% (n = 2,400). shares compounds with KCNK3 inh. thallium flux ratio (lower = more inhibition) at 10 µM. non-induced KCNK3 parental cells; active compounds read low;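 active = thallium flux ratio, averaged over three wells, more than 5 SD below the buffer control mean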;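 also: host cells are CHO cells without KCNK3 induction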
Each line names hits and unclear results; the compound was inactive in the other large screens (follow-up assays come after a bar, where shown).

Cc1onc(-c2ccccc2Cl)c1C(=O)N(Cc1nc(-c2ccccc2)no1)C1CCCCC1	KCNK9 inh -9.7 (no result: Cl transport mod) | KCNK9 inh conf 30% | Kir2-1 spec inactive | HEK293 Tl ctr 32% | KCNK3 confirm 90 | KCNK3 uninduced 0.15
Cc1ccc(C)c(S(=O)(=O)NCCOC(=O)Nc2sc(=S)n(C)c2C)c1	none (no result: Cl transport mod)
C=CCOc1ccc(CN(C)CC(=O)Nc2ccccc2[N+](=O)[O-])cc1	KCNK3 inh -9.5 | KCNK9 inh conf inactive | Kir2-1 spec inactive | HEK293 Tl ctr inactive | KCNK3 confirm 99 | KCNK3 uninduced 0.16
COC(=O)CNC(=O)COC(=O)/C=C/c1ccc(F)cc1	none
O=C(/C=C/Nc1ccccc1Oc1ccccc1)c1ccco1	KCNK9 inh -17, KCNK3 inh -13 | KCNK9 inh conf 47% | Kir2-1 spec inactive | HEK293 Tl ctr 37% | KCNK3 confirm 122 | KCNK3 uninduced inactive
Cc1c(C(=O)O)sc(S(=O)(=O)N2CCN(C(=O)Cc3ccc(F)cc3)CC2)c1C(=O)O	none (no result: hERG protect, KCNQ1 block, KCNK9 inh, KCNQ1 pot, Cl transport mod)
COc1ccccc1NC(=S)NC(=O)C(C)(C)C	none | KCNK9 inh conf inactive | Kir2-1 spec inactive | HEK293 Tl ctr inactive
COC(=O)C1=C(C)N=C2SC(C)C(=O)N2C1c1cccc(F)c1 (stereo not drawn)	KCNK9 inh -13, KCNK3 inh -12 (no result: Cl transport mod) | KCNK9 inh conf 74% | Kir2-1 spec inactive | HEK293 Tl ctr 50% | KCNK3 confirm 102 | KCNK3 uninduced inactive
CC(C)CN(Cc1cc(=O)oc2cc(-c3ccccc3)c(O)cc12)CC(C)C	KCNQ1 block 11, KCNK9 inh -10 | KCNK9 inh conf 53% | Kir2-1 spec inactive | HEK293 Tl ctr 27% | KCNK3 confirm 146 | KCNK3 uninduced 0.088
Cc1cccc(S(=O)(=O)N2CCN(Cc3ccc4c(c3)OCO4)CC2)c1	none (no result: Cl transport mod) | KCNK9 inh conf inactive | Kir2-1 spec inactive | HEK293 Tl ctr inactive
COc1ccc(C(=O)C2CCCN(Cc3cc(C)c(O)c(C)c3)C2)c(OC)c1 (stereo not drawn)	none (no result: Cl transport mod)
Cc1nn(CCC#N)c(C)c1Oc1ccccc1O	none
CCOC(=O)c1ccc(Cn2c(-c3ccccc3)nnc2-c2ccccc2)o1	KCNK9 inh -13, KCNK3 inh -9.3 | KCNK9 inh conf 56% | Kir2-1 spec inactive | HEK293 Tl ctr 40% | KCNK3 confirm 115 | KCNK3 uninduced 0.15
COc1cccc(NC(=S)N(CCc2c(C)[nH]c3ccc(C)cc23)Cc2cccs2)c1	KCNK9 inh -14, KCNK3 inh -11 | KCNK9 inh conf 42% | Kir2-1 spec inactive | HEK293 Tl ctr 43% | KCNK3 confirm 90 | KCNK3 uninduced 0.14
COCCNC(C(=O)Nc1cc(Cl)cc(Cl)c1)c1ccccc1 (stereo not drawn)	KCNK9 inh -12, KCNK3 inh -9.2 | KCNK9 inh conf 44% | Kir2-1 spec inactive | HEK293 Tl ctr 40% | KCNK3 confirm 103 | KCNK3 uninduced inactive
CC1(NC(=O)C2CCN(C(=O)Nc3ccccc3)CC2)CCS(=O)(=O)C1 (stereo not drawn)	none (no result: Cl transport mod)
Cc1ccc(S(=O)(=O)c2nc(NCc3ccc4c(c3)OCO4)sc2Cl)cc1	KCNK9 inh -11 | KCNK9 inh conf 42% | Kir2-1 spec 32% | HEK293 Tl ctr 42% | KCNK3 confirm 130 | KCNK3 uninduced 0.16
CC(=O)N1CCCc2cc(S(=O)(=O)N3CCCC(C(=O)N4CCN(c5cc(C)ccc5C)CC4)C3)ccc21 (stereo not drawn)	none (no result: Cl transport mod) | KCNK9 inh conf inactive | Kir2-1 spec inactive | HEK293 Tl ctr inactive
COc1ccccc1C(=O)Nc1ccc(C(=O)c2ccccc2)cc1	KCNK9 inh -12, KCNK3 inh -13 | KCNK9 inh conf 61% | Kir2-1 spec inactive | HEK293 Tl ctr inactive | KCNK3 confirm 127 | KCNK3 uninduced 0.13
Cc1ccc2nc3sc(C(=O)N4CCCc5ccccc54)c(N)c3cc2c1	KCNK9 inh -11, KCNK3 inh -9.1 (no result: Cl transport mod) | KCNK9 inh conf 53% | Kir2-1 spec inactive | HEK293 Tl ctr 52% | KCNK3 confirm 135 | KCNK3 uninduced 0.083
CC(NC1CCCCC1)C(=O)NN=C(c1ccccc1)c1ccccc1 (stereo not drawn)	none
CCN(CC)C(=O)C1CCCN(c2ccc([N+](=O)[O-])cc2/C=N/NC(=O)c2cccc(Br)c2)C1 (stereo not drawn)	KCNK9 inh -12 | KCNK9 inh conf 42% | Kir2-1 spec inactive | HEK293 Tl ctr 32% | KCNK3 confirm 134 | KCNK3 uninduced 0.13
Cc1ccc(C(=O)N(CCc2ccccc2)Cc2ccccc2)cc1S(=O)(=O)N1CCCCC1	KCNK9 inh -13, KCNK3 inh -9.1 (no result: Cl transport mod) | KCNK9 inh conf 76% | Kir2-1 spec inactive | HEK293 Tl ctr 30% | KCNK3 confirm 103 | KCNK3 uninduced inactive
OC(CNc1nc(C(F)(F)F)nc2ccccc12)c1ccccc1 (stereo not drawn)	KCNK9 inh -12, KCNK3 inh -13 (no result: Cl transport mod) | KCNK9 inh conf 61% | Kir2-1 spec inactive | HEK293 Tl ctr inactive | KCNK3 confirm 118 | KCNK3 uninduced inactive
CC(NC(=O)CSCc1ccccc1Br)c1ccccc1 (stereo not drawn)	none | KCNK9 inh conf inactive | Kir2-1 spec inactive | HEK293 Tl ctr inactive
COc1ccc2c(COC(=O)c3cccc(S(=O)(=O)NCC(C)C)c3)cc(=O)oc2c1	KCNK9 inh -9.3, KCNK3 inh -11 (no result: Cl transport mod) | KCNK9 inh conf inactive | Kir2-1 spec inactive | HEK293 Tl ctr inactive | KCNK3 confirm 138 | KCNK3 uninduced 0.14
